Test system: Fibroblast
Assay: Multiplex assay against human fibroblast
Type: toxicity, cell-based
Method in brief: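 Four dyes were applied at seeding to live cells: Hoechst33342, BioTracker Green Microtubule Cytoskeleton Dye, MitoTracker Red and Annexin V Alexa Fluor 680. Imaging after compound addition used a CQ1 microscope at 37°C and 5% CO2. CellPathfinder machine-learning gating then sorted cells into Hoechst high-intensity objects or normal cells, normal cells into healthy, pyknosed or fragmented nuclei, and pyknosed cells into mitotic or apoptotic, with tubulin, mitochondrial-mass and membrane-permeability phenotypes given as per cents of healthy-nucleus cells.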

[1] = 12 h, 1 µM, compound concentration 1 uM, replicate 1
[2] = 12 h, 1 µM, compound concentration 1 uM, replicate 2
[3] = 12 h, 10 µM, compound concentration 10 uM, replicate 1
[4] = 12 h, 10 µM, compound concentration 10 uM, replicate 2
[5] = 24 h, 1 µM, compound concentration 1 uM, replicate 1
[6] = 24 h, 1 µM, compound concentration 1 uM, replicate 2
[7] = 24 h, 10 µM, compound concentration 10 uM, replicate 1
[8] = 24 h, 10 µM, compound concentration 10 uM, replicate 2
[9] = 48 h, 1 µM, compound concentration 1 uM, replicate 1
[10] = 48 h, 1 µM, compound concentration 1 uM, replicate 2
[11] = 48 h, 10 µM, compound concentration 10 uM, replicate 1
[12] = 48 h, 10 µM, compound concentration 10 uM, replicate 2

Cc1ccc(OCC(O)C(C)NC(C)C)c2c1CCC2.Cl (stereo unspecified)
Population Apoptotic (%) [1]: 36% | Population Fragmented Nuclei (%) [1]: 10% | Population Healthy Nuclei (%) [1]: 68% | Population Hoechst High Intensity Objects (%) [1]: 0% | Population Membrane Permeable-Phenotype (%) [1]: 0% | Population Mitochondria Different-Phenotype (%) [1]: 3% | Population Mitotic Cells (%) [1]: 63% | Population Normal (%) [1]: 99% | Population Pyknosed Nuclei (%) [1]: 20% | Population Tubulin-Different-Phenotype (%) [1]: 26% | Total Cell Count [1]: 159 | Population Apoptotic (%) [2]: 28% | Population Fragmented Nuclei (%) [2]: 17% | Population Healthy Nuclei (%) [2]: 55% | Population Hoechst High Intensity Objects (%) [2]: 9% | Population Membrane Permeable-Phenotype (%) [2]: 4% | Population Mitochondria Different-Phenotype (%) [2]: 7% | Population Mitotic Cells (%) [2]: 71% | Population Normal (%) [2]: 90% | Population Pyknosed Nuclei (%) [2]: 27% | Population Tubulin-Different-Phenotype (%) [2]: 50% | Total Cell Count [2]: 210 | Population Apoptotic (%) [3]: 47% | Population Fragmented Nuclei (%) [3]: 39% | Population Healthy Nuclei (%) [3]: 47% | Population Hoechst High Intensity Objects (%) [3]: 1% | Population Membrane Permeable-Phenotype (%) [3]: 0% | Population Mitochondria Different-Phenotype (%) [3]: 12% | Population Mitotic Cells (%) [3]: 52% | Population Normal (%) [3]: 98% | Population Pyknosed Nuclei (%) [3]: 12% | Population Tubulin-Different-Phenotype (%) [3]: 52% | Total Cell Count [3]: 138 | Population Apoptotic (%) [4]: 25% | Population Fragmented Nuclei (%) [4]: 33% | Population Healthy Nuclei (%) [4]: 50% | Population Hoechst High Intensity Objects (%) [4]: 2% | Population Membrane Permeable-Phenotype (%) [4]: 7% | Population Mitochondria Different-Phenotype (%) [4]: 17% | Population Mitotic Cells (%) [4]: 74% | Population Normal (%) [4]: 97% | Population Pyknosed Nuclei (%) [4]: 16% | Population Tubulin-Different-Phenotype (%) [4]: 54% | Total Cell Count [4]: 168 | Population Apoptotic (%) [5]: 57% | Population Fragmented Nuclei (%) [5]: 11% | Population Healthy Nuclei (%) [5]: 74% | Population Hoechst High Intensity Objects (%) [5]: 0% | Population Membrane Permeable-Phenotype (%) [5]: 4% | Population Mitochondria Different-Phenotype (%) [5]: 5% | Population Mitotic Cells (%) [5]: 42% | Population Normal (%) [5]: 100% | Population Pyknosed Nuclei (%) [5]: 13% | Population Tubulin-Different-Phenotype (%) [5]: 30% | Total Cell Count [5]: 154 | Population Apoptotic (%) [6]: 20% | Population Fragmented Nuclei (%) [6]: 27% | Population Healthy Nuclei (%) [6]: 46% | Population Hoechst High Intensity Objects (%) [6]: 15% | Population Membrane Permeable-Phenotype (%) [6]: 1% | Population Mitochondria Different-Phenotype (%) [6]: 8% | Population Mitotic Cells (%) [6]: 80% | Population Normal (%) [6]: 84% | Population Pyknosed Nuclei (%) [6]: 26% | Population Tubulin-Different-Phenotype (%) [6]: 52% | Total Cell Count [6]: 201 | Population Apoptotic (%) [7]: 35% | Population Fragmented Nuclei (%) [7]: 39% | Population Healthy Nuclei (%) [7]: 49% | Population Hoechst High Intensity Objects (%) [7]: 1% | Population Membrane Permeable-Phenotype (%) [7]: 1% | Population Mitochondria Different-Phenotype (%) [7]: 13% | Population Mitotic Cells (%) [7]: 64% | Population Normal (%) [7]: 98% | Population Pyknosed Nuclei (%) [7]: 11% | Population Tubulin-Different-Phenotype (%) [7]: 63% | Total Cell Count [7]: 151 | Population Apoptotic (%) [8]: 36% | Population Fragmented Nuclei (%) [8]: 35% | Population Healthy Nuclei (%) [8]: 50% | Population Hoechst High Intensity Objects (%) [8]: 5% | Population Membrane Permeable-Phenotype (%) [8]: 4% | Population Mitochondria Different-Phenotype (%) [8]: 14% | Population Mitotic Cells (%) [8]: 63% | Population Normal (%) [8]: 94% | Population Pyknosed Nuclei (%) [8]: 13% | Population Tubulin-Different-Phenotype (%) [8]: 65% | Total Cell Count [8]: 168 | Population Apoptotic (%) [9]: 64% | Population Fragmented Nuclei (%) [9]: 16% | Population Healthy Nuclei (%) [9]: 71% | Population Hoechst High Intensity Objects (%) [9]: 4% | Population Membrane Permeable-Phenotype (%) [9]: 0% | Population Mitochondria Different-Phenotype (%) [9]: 1% | Population Mitotic Cells (%) [9]: 35% | Population Normal (%) [9]: 95% | Population Pyknosed Nuclei (%) [9]: 11% | Population Tubulin-Different-Phenotype (%) [9]: 23% | Total Cell Count [9]: 155 | Population Apoptotic (%) [10]: 34% | Population Fragmented Nuclei (%) [10]: 37% | Population Healthy Nuclei (%) [10]: 42% | Population Hoechst High Intensity Objects (%) [10]: 11% | Population Membrane Permeable-Phenotype (%) [10]: 5% | Population Mitochondria Different-Phenotype (%) [10]: 8% | Population Mitotic Cells (%) [10]: 65% | Population Normal (%) [10]: 88% | Population Pyknosed Nuclei (%) [10]: 20% | Population Tubulin-Different-Phenotype (%) [10]: 60% | Total Cell Count [10]: 196 | Population Apoptotic (%) [11]: 71% | Population Fragmented Nuclei (%) [11]: 35% | Population Healthy Nuclei (%) [11]: 50% | Population Hoechst High Intensity Objects (%) [11]: 1% | Population Membrane Permeable-Phenotype (%) [11]: 0% | Population Mitochondria Different-Phenotype (%) [11]: 9% | Population Mitotic Cells (%) [11]: 28% | Population Normal (%) [11]: 98% | Population Pyknosed Nuclei (%) [11]: 13% | Population Tubulin-Different-Phenotype (%) [11]: 68% | Total Cell Count [11]: 155 | Population Apoptotic (%) [12]: 60% | Population Fragmented Nuclei (%) [12]: 39% | Population Hoechst High Intensity Objects (%) [12]: 7% | Population Membrane Permeable-Phenotype (%) [12]: 5% | Population Mitochondria Different-Phenotype (%) [12]: 10% | Population Mitotic Cells (%) [12]: 40% | Population Normal (%) [12]: 92% | Population Pyknosed Nuclei (%) [12]: 10% | Population Tubulin-Different-Phenotype (%) [12]: 63% | Total Cell Count [12]: 157
